pIC50: −log10 of the molar value.
How the values were obtained:
Homo sapiens [1] = organism: Homo sapiens; assay: Concentration to achieve half-maximal inhibition of acid-induced swelling in human platelets using platelet swelling assay; format: functional
Outline: (§1)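 Human platelet-rich plasma from citrated venous blood (centrifuged 1000 rpm, 20 min, RT; pH adjusted to 7.4; used within 4–5 h). Final 2 × 10^8 platelets/mL in pH 6.6 buffer: 120 mM Na propionate, 20 mM K propionate, 20 mM HEPES, 10 mM glucose, 5 mM KCl, 1 mM MgCl2, 1 mM CaCl2, 0.86% DMSO. Swelling followed as absorbance drop at 680 nm over 4 min.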

[2] = target: Sodium/hydrogen exchanger (Oryctolagus cuniculus, UniProt P23791+P50482+P26432); assay: Sodium/hydrogen exchanger antiport activity was measured using [22]Na+ uptake inhibition assay in acidified rabbit erythrocytes; format: cell-based
Outline: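 Acidified rabbit erythrocytes; 22Na+ uptake measured in incubation buffer containing 10 mM Na+. Na+/H+-dependent uptake taken as the EIPA-sensitive portion of 22Na+ uptake.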

Homo sapiens [3] = organism: Homo sapiens; assay: Concentration to achieve half-maximal inhibition of acid-induced swelling in human platelets using platelet swelling assay(PSA).; format: functional; outline: as §1

SMILES	pIC50 (Homo sapiens [1])	IC50 [2] [nM]	pIC50 (Homo sapiens [3])
COC1CS(=O)(=O)c2cc(C(=O)N=C(N)N)ccc21 (stereo not drawn)	< 4.00	700	
N=C(N)NC(=O)c1ccc2c(c1)S(=O)(=O)CC2O (stereo not drawn)	< 4.00	1500	
CC1(C)CC(C)(C)S(=O)(=O)c2cc(C(=O)N=C(N)N)ccc21	5.68	360	
C=C1CCS(=O)(=O)c2cc(C(=O)N=C(N)N)c(C)cc21		29	5.86
CC(C)c1ccc(C(=O)N=C(N)N)cc1S(C)(=O)=O [CARIPORIDE]	6.93		
Cc1cc2c(cc1C(=O)N=C(N)N)S(=O)(=O)C/C2=N\O	6.71	16	
CC1=C(N)c2cc(C)c(C(=O)N=C(N)N)cc2S1(=O)=O	5.63	56	
CO/N=C1\CS(=O)(=O)c2cc(C(=O)N=C(N)N)c(C)cc21	6.28	45	
CC1(C)CCS(=O)(=O)c2cc(C(=O)N=C(N)N)ccc21		2200	
N=C(N)NC(=O)c1ccc2c(c1)S(=O)(=O)CC2	< 4.00	790	
Cc1cc(-n2cccc2)c(S(C)(=O)=O)cc1C(=O)N=C(N)N [ENIPORIDE]	7.49		
Cc1cc2c(cc1C(=O)N=C(N)N)S(=O)(=O)CCCC2	6.56	19	
Cc1cc2c(cc1C(=O)N=C(N)N)S(=O)(=O)CC2(O)Cc1ccccc1 (stereo not drawn)	6.80	43	
Cc1cc2c(cc1C(=O)N=C(N)N)S(=O)(=O)CC21OCCO1	6.31	60	
Cc1cc2c(cc1C(=O)N=C(N)N)S(=O)(=O)CCC21OCCO1	5.93	130	
Cc1cc2c(cc1C(=O)N=C(N)N)S(=O)(=O)CCC2=O	5.44	96	

Results, then the compound that gave them:

pIC50 (Homo sapiens [1])	IC50 [2] [nM]	pIC50 (Homo sapiens [3])	SMILES
6.99	17		Cc1cc2c(cc1C(=O)N=C(N)N)S(=O)(=O)C(C)(C)C2(C)O (stereo not drawn)
6.94	30		Cc1cc2c(cc1C(=O)N=C(N)N)S(=O)(=O)CC2(C)O (stereo not drawn)
6.45	93		Cc1cc2c(cc1C(=O)N=C(N)N)S(=O)(=O)C(C)(C)C2=O
6.94	13		C=C1c2cc(C)c(C(=O)N=C(N)N)cc2S(=O)(=O)C1(C)C
6.59	28		Cc1cc2c(cc1C(=O)N=C(N)N)S(=O)(=O)C(C)(C)C2O (stereo not drawn)
7.11	21		Cc1cc2c(cc1C(=O)N=C(N)N)S(=O)(=O)CC2C(C)C (stereo not drawn)
4.84	95		Cc1cc2c(cc1C(=O)N=C(N)N)S(=O)(=O)CCC2
7.11	24		CCC1CS(=O)(=O)c2cc(C(=O)N=C(N)N)c(C)cc21 (stereo not drawn)
6.16	116		Cc1cc2c(cc1C(=O)N=C(N)N)S(=O)(=O)CC2N (stereo not drawn)
5.30	54		CC(C)=C1CS(=O)(=O)c2cc(C(=O)N=C(N)N)c(C)cc21
6.49	40		COC1(C)CS(=O)(=O)c2cc(C(=O)N=C(N)N)c(C)cc21 (stereo not drawn)
6.23	60		Cc1cc2c(cc1C(=O)N=C(N)N)S(=O)(=O)CC2
6.74	44		Cc1cc2c(cc1C(=O)N=C(N)N)S(=O)(=O)CC2C (stereo not drawn)
6.27	28		Cc1cc2c(cc1C(=O)N=C(N)N)S(=O)(=O)CCCO2
5.96	38		Cc1cc2c(cc1C(=O)N=C(N)N)S(=O)(=O)C(C)(C)CC2C (stereo not drawn)
6.51	14		Cc1cc2c(cc1C(=O)N=C(N)N)S(=O)(=O)C(C)(C)C2C (stereo not drawn)
7.11	34		CCC1(O)CS(=O)(=O)c2cc(C(=O)N=C(N)N)c(C)cc21 (stereo not drawn)
6.18	45		Cc1cc2c(cc1C(=O)N=C(N)N)S(=O)(=O)CCC2C (stereo not drawn)
6.68	96		COC1CS(=O)(=O)c2cc(C(=O)N=C(N)N)c(C)cc21 (stereo not drawn)
6.86	27		COC1c2cc(C)c(C(=O)N=C(N)N)cc2S(=O)(=O)C1(C)C (stereo not drawn)
6.07	36		Cc1cc2c(cc1C(=O)N=C(N)N)S(=O)(=O)C(C)(C)CO2
5.98	70		Cc1cc2c(cc1C(=O)N=C(N)N)S(=O)(=O)CC2O (stereo not drawn)

From ChEMBL document CHEMBL1131104, “Bicyclic acylguanidine Na+/H+ antiporter inhibitors” (J Med Chem, 1998)
